{
  "source": "paper PMC6753381",
  "about": "(Cell reports, 2019)",
  "key": {"[1]": {"system": "Ca45 2+ uptake in 3T3-L1 adipocytes", "assay": "Ca45 2+ uptake assay in 3T3-L1 adipocytes", "assay_type": "cell-based, mouse", "details": "differentiated 3T3-L1 adipocytes, 3 min, pH 7.4, 37°C; ISO 100 nM", "in_short": "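Differentiated adipocytes were washed twice, 15 min apart, at 37°C in 150 mM NaCl, 5 mM KCl, 2 mM CaCl2 and 10 mM HEPES, pH 7.4. They were then incubated 3 min in Ca-free buffer with 2 μCi 45Ca2+, peptide at several concentrations and isoproterenol 100 nM. Stop with ice-cold Ca-free buffer containing 2 mM EGTA and 1 mM LaCl3, then three washes. Lysis in 0.1% Triton X-100; scintillation counting, cpm/well.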"}, "3T3-L1 adipocytes": {"system": "3T3-L1 adipocytes", "assay": "Lipolysis", "assay_type": "cell-based, mouse", "details": "1 h pretreatment, ISO 50 nM, no TLQP-21", "in_short": "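Adipocytes serum-starved 3 h in KRH buffer (HEPES 10 mM, CaCl2 2.2 mM, glucose 5.4 mM) with 1% fatty-acid-free BSA, then treated in KRH with 4% BSA. Inhibitors given as 1 h pretreatment (SKF-96365 dose series; AnC0A4 or KN-62 1 μM) before isoproterenol 50 nM. Medium heat-inactivated 60°C for 20 min. Free glycerol read colorimetrically at 540 nm, normalized to Bradford protein, fold over control.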"}, "[Ca2+]i in 3T3-L1 cells": {"system": "[Ca2+]i in 3T3-L1 cells", "assay": "Fluo-4 intracellular calcium in 3T3-L1 cells", "assay_type": "cell-based, mouse", "details": "SKF-96365 20 μM; for effect of inhibitor on TLQP-21-induced [Ca2+]i increase: TLQP-21 10 μM", "in_short": "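Cells plated at 60% confluency on collagen-coated slides. Next day, loaded 30 min in HBSS with 2.5 μM Fluo-4 AM, washed 30 min, imaged live at 20X every second for 3 min. Agents added at 30 s; HBSS negative, ionomycin and UTP positive controls. Per-cell AUC over first 60 s, background-subtracted, basal-normalized, control-normalized, scaled 0–1; 8–50 cells, 2 experiments.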"}, "[2]": {"biological_target": "T1, m*C3aR1 (murinized hC3aR1) (Homo sapiens, UniProt Q16581, C420S/L413V/S400L/V103I/V419M)", "T1 sequence (Q16581 1-482 V103I/S400L/L413V/V419M/C420S)": "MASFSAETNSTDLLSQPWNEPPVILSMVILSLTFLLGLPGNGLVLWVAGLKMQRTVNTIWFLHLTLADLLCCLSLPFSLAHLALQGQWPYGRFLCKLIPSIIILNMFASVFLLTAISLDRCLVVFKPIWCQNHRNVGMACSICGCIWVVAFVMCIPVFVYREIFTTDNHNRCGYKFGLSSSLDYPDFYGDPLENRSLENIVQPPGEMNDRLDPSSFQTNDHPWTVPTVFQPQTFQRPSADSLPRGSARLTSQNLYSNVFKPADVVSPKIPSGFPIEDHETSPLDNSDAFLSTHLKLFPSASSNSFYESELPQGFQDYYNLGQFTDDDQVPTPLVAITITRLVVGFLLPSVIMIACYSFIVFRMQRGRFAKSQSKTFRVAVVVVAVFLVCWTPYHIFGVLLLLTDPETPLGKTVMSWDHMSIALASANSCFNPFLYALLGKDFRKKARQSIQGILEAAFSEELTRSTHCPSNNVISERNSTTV", "assay": "Tango β-arrestin recruitment assay, murinized hC3aR1", "assay_type": "cell-based", "details": "ratio of EC50 hC3aR1 / m*C3aR1"}, "[3]": {"system": "C3aR1 R161A, R340A and D417A mutants", "details": "R340A, and D417A mutations, ref Sun et al., 1999; cited from earlier work"}, "C3aR1": {"system": "C3aR1", "details": "cited from earlier work"}},
  "note": "Entries after “also recorded” stand apart in the source; their conditions may differ. Counter-ions that a name gives are not always drawn.",
  "data": [
    {"compound": "CC(C)NCC(O)c1ccc(O)c(O)c1", "note": "(centres unmarked) [ISO, Isoproterenol hydrochloride]", "values": [
      {"measurement": "Ca45 2+ uptake from the medium", "setting": "[1]", "value": "did not increase Ca45^2+ uptake under our experimental conditions and did not potentiate TLQP-21-mediated effects; also recorded: does not modify TLQP-21-induced Ca45^2+ uptake from the medium"}
    ]},
    {"compound": "CN([C@@H](Cc1ccc(OS(=O)(=O)c2cccc3cnccc23)cc1)C(=O)N1CCN(c2ccccc2)CC1)S(=O)(=O)c1cccc2cnccc12", "note": "[KN-62]", "values": [
      {"measurement": "effect of inhibitor on basal or ISO-induced lipolysis", "setting": "3T3-L1 adipocytes", "value": "without affecting basal or ISO-induced lipolysis per se"}
    ]},
    {"compound": "NC(N)=NCCC[C@H](NC(=O)COCC(c1ccccc1)c1ccccc1)C(=O)O", "note": "[SB290157]", "values": [
      {"measurement": "effect of inhibitor on TLQP-21-induced [Ca2+]i increase", "setting": "[Ca2+]i in 3T3-L1 cells", "value": "antagonized TLQP-21-mediated calcium influx; also recorded: this effect is antagonized by the C3aR1 antagonist SB290157"}
    ]},
    {"compound": "COc1ccc(CCCOC(Cn2ccnc2)c2ccc(OC)cc2)cc1", "note": "(centres unmarked) [SKF-96365]", "values": [
      {"measurement": "effect of inhibitor on basal or ISO-induced lipolysis", "setting": "3T3-L1 adipocytes", "value": "without affecting basal or ISO-induced lipolysis"},
      {"measurement": "basal fluorescence (Fluo-4)", "setting": "[Ca2+]i in 3T3-L1 cells", "value": "mild SKF-96365-induced elevation of basal fluorescence"},
      {"measurement": "effect of inhibitor on TLQP-21-induced [Ca2+]i increase", "setting": "[Ca2+]i in 3T3-L1 cells", "value": "TLQP-21-induced increase in [Ca^2+]i, measured by Fluo-4 fluorescence, is blocked; also recorded: blocked the TLQP-21-induced increase in [Ca^2+]i"}
    ]},
    {"compound": "C3a63–77: C3aR1 agonist C3a63–77 (LRRQHARASHLGLAR; C3a anaphylatoxin; UniProt P01024 734-748, looked up, fragment)", "values": [
      {"measurement": "increase in β-arrestin potency at m*C3aR1 versus hC3aR1", "setting": "[2]", "value": 8.5, "unit": "fold"}
    ]},
    {"compound": "C3a: 77-amino-acid, full-length C3a; in b45 apparently the C3a63–77 peptide", "values": [
      {"measurement": "increase in β-arrestin potency at m*C3aR1 versus hC3aR1", "setting": "[2]", "value": 8.5, "unit": "fold"},
      {"measurement": "C3a binding affinity to C3aR1 mutants", "setting": "[3]", "value": "complete loss of C3a binding affinity to C3aR1"}
    ]},
    {"compound": "HFHHALPPAR", "values": [
      {"measurement": "biological activity of modified or truncated peptides", "setting": "C3aR1; ref Cero et al., 2014", "value": "only retained minimal biological activity"}
    ]},
    {"compound": "RRRHFHHALPPAR", "values": [
      {"measurement": "biological activity of truncated peptide", "setting": "C3aR1; ref Rivolta et al., 2017", "value": "retains full biological activity"}
    ]}
  ]
}
